For orientation: MIC means the smallest concentration in the dilution series that meets the test's criterion for growth inhibition.

Data set [1] has as its system Klebsiella pneumoniae. The data set is described as follows: Antibacterial activity against Klebsiella pneumoniae ATCC 27736 after 16 hrs by microtiter broth dilution method. The format is functional. To be noted: ATCC 27736, 16 h. Background: Dilution methods test growth across graded concentrations, often in twofold steps.
For data set [2], the system named is L929. The data set is described as follows: Cytotoxicity against mouse L929 cells assessed as cell viability at <= MIC by MTT assay. The format is cell-based. In short, it runs like this: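 Mouse fibroblast L929 cells were exposed to the compound. Viability was read by MTT conversion to blue formazan, measured at 550 nm.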
(Formazan colour is commonly taken as a measure of viable cells.)

Data set [3] has as its system Staphylococcus aureus. Kind of data set: Antibacterial activity against methicillin/gentamicin-resistant Staphylococcus aureus ATCC 33592 after 16 hrs by microtiter broth dilution method. The format is functional. To be noted: ATCC 33592, 16 h.
The test system of data set [4] is Staphylococcus aureus. The data set is described as follows: Antibacterial activity against […] Staphylococcus aureus ATCC 29213 after 16 hrs by microtiter broth dilution method. The format is functional. The note with it: ATCC 29213, 16 h.
In data set [5] the test system is Escherichia coli. The data set is described as follows: Antibacterial activity against Escherichia coli ATCC 9637 after 16 hrs by microtiter broth dilution method. The format is functional. To be noted: W.
In data set [6] the test system is Pseudomonas aeruginosa. The data set is described as follows: Antibacterial activity against Pseudomonas aeruginosa ATCC BAA-427 after 16 hrs by microtiter broth dilution method. The note with it: ATCC BAA-427, 16 h. The format is functional.
Data set [7] relates to Trichophyton mentagrophytes. The data set is described as follows: Antifungal activity against Trichophyton mentagrophytes after 16 hrs by microtiter broth dilution method. The format is functional.
Data set [8] deals with L929. Kind of data set: Cytotoxicity against mouse L929 cells assessed as induction of morphological changes at 1 x MIC after 24 hrs by Giemsa staining-based phase contrast microscopic analysis. The format is cell-based. To be noted: l929, 24 h. The method in brief: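 L929 fibroblasts were incubated with the compound for 24 h, then Giemsa-stained. Morphology was compared with untreated control cells under phase contrast microscopy for appearance, transparency and attachment to the well surface.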

In data set [9] the test system is Staphylococcus aureus. Kind of data set: Antibacterial activity against methicillin-resistant Staphylococcus aureus ATCC 700699 after 16 hrs by microtiter broth dilution method. The note with it: ATCC 700699, 16 h. The format is functional.
For data set [10], the system named is Candida albicans. The data set is described as follows: Antifungal activity against Candida albicans after 16 hrs by microtiter broth dilution method. The format is functional.
Data set [11] deals with Sporothrix schenckii. Kind of data set: Antifungal activity against Sporothrix schenckii after 16 hrs by microtiter broth dilution method. The format is functional.
The subject of data set [12] is Cryptococcus neoformans. Kind of data set: Antifungal activity against Cryptococcus neoformans after 16 hrs by microtiter broth dilution method. The format is functional.
Data set [13] has as its system Staphylococcus aureus. Kind of data set: Antibacterial activity against Staphylococcus aureus ATCC 25923 after 16 hrs by microtiter broth dilution method. The format is functional. To be noted: ATCC 25923, 16 h.
Data set [14] deals with Candida parapsilosis. The data set is described as follows: Antifungal activity against Candida parapsilosis ATCC 22019 after 16 hrs by microtiter broth dilution method. The format is functional. The note with it: Lodderomyces parapsilosis, ATCC 22019, 16 h.
Data set [15] in a line: Hemolytic activity in human RBC at 100 ug/ml after 1 hr. To be noted: erythrocyte.
In data set [16] the test system is Aspergillus fumigatus. Kind of data set: Antifungal activity against Aspergillus fumigatus after 16 hrs by microtiter broth dilution method. The format is functional.
The test system of data set [17] is Staphylococcus aureus. Kind of data set: Antibacterial activity against […] Staphylococcus aureus ATCC 29213 assessed as reduction in log10CFU at 1x MIC and 10x MIC measured at 24 hrs relative to control. The format is functional. The method in brief:
(§1)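 Aliquots were taken at regular time points and plated for CFU counts. Reduction in log10 CFU was taken against a no-drug control.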

Data set [18] has as its system Staphylococcus aureus. The data set is described as follows: Antibacterial activity against […] Staphylococcus aureus ATCC 29213 in neutropenic BALB/C mouse septicemia model assessed as reduction in bacterial burden in kidney at 15 mg/kg, ip administered twice at 3 hrs interval measured after 24 hrs. The format is functional, organism-based. The method in brief: (§2)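 BALB/c mice were made neutropenic with cyclophosphamide (150 mg/kg) and then infected intraperitoneally with S. aureus ATCC 29213. From 3 h post-infection, compound was injected at 15 mg/kg twice, 3 h apart. At 24 h, spleen, kidney and liver were crushed and plated on TH plates for CFU. Data from three independent experiments were pooled; P by ANOVA on ranks.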

Data set [19] deals with Staphylococcus aureus. The data set is described as follows: Antibacterial activity against […] Staphylococcus aureus ATCC 29213 assessed as reduction in log10CFU measured at 24 hrs. The format is functional, organism-based. In short, it runs like this:
as §1

In data set [20] the test system is Staphylococcus aureus. The data set is described as follows: Antibacterial activity against […] Staphylococcus aureus ATCC 29213 in neutropenic BALB/C mouse septicemia model assessed as reduction in bacterial burden in liver at 15 mg/kg, ip administered twice at 3 hrs interval measured after 24 hrs. The format is functional, organism-based. In short, it runs like this: as §2

The test system of data set [21] is Staphylococcus aureus. The data set is described as follows: Antibacterial activity against […] Staphylococcus aureus ATCC 29213 in neutropenic BALB/C mouse septicemia model assessed as increase in mouse survival at 15 mg/kg, ip administered twice at 3 hrs interval. The format is functional, organism-based.
Data set [22] relates to Staphylococcus aureus. Kind of data set: Antibacterial activity against […] Staphylococcus aureus ATCC 29213 in neutropenic BALB/C mouse septicemia model assessed as reduction in bacterial burden in spleen at 15 mg/kg, ip administered twice at 3 hrs interval measured after 24 hrs. The format is functional, organism-based. In short, it runs like this: as §2

In brackets after ≈: the same amount, converted by molar mass. Activity calls are given as the source filed them.

On to `CCOC(=O)c1csc(/N=C/c2cc(/C=C/C(=O)c3ccc(C)cc3)cc(C(C)(C)C)c2O)n1`, for which the MIC in [1] is above 105 µM; in data set [3], 3.3 µM (≈ 1.57 µg/mL); in data set [4] it was 6.5 µM (≈ 3.1 µg/mL); in data set [5], above 105 µM; in [6], above 105 µM; in data set [7] it was above 105 µM. Also, the MIC in [9] was 13.1 µM (≈ 6.24 µg/mL); in data set [10], above 105 µM; in data set [11] it was above 105 µM; in [12], above 105 µM; in data set [13], 6.5 µM (≈ 3.1 µg/mL); in data set [14] it was above 105 µM. The minimal inhibitory concentration (MIC) in [16] is above 105 µM. Moreover, the Activity result in [2], in data set [8] and in data set [15] was “Non-toxic” each time.
For the compound `C[C@H]1COc2c(N3CCN(C)CC3)c(F)cc3c(=O)c(C(=O)O)cn1c23`, the result in data set [17] was Active.
Take `COc1ccc(-c2csc(/N=C/c3cc(/C=C/C(=O)c4ccc(C)cc4)cc(C(C)(C)C)c3O)n2)cc1OC`: the MIC in data set [1] was above 92.5 µM; in data set [3] it was 1.4 µM (≈ 0.757 µg/mL); in data set [4], 5.8 µM (≈ 3.14 µg/mL); in [5], above 92.5 µM; in data set [6], above 92.5 µM; in data set [7], above 92.5 µM. The minimum inhibitory concentration (MIC) in data set [9] is 11.6 µM (≈ 6.27 µg/mL); in data set [10], above 92.5 µM; in data set [11] it was above 92.5 µM; in [12], above 92.5 µM; in data set [13], 5.8 µM (≈ 3.14 µg/mL); in data set [14], above 92.5 µM. Besides, in data set [16], the MIC is above 92.5 µM. In addition, the Activity result was “Non-toxic” in data set [2]; “Non-toxic” in [8]; “Dose-dependent effect” in data set [19]; “Non-toxic” in data set [15]; 10 log10CFU/ml in data set [17]. Further, in data set [18], the outcome was inactive. For the same compound, the outcome in data set [20], in data set [21] and in data set [22] was Active.
Regarding `CCOC(=O)c1csc(/N=C/c2cc(/C=C/C(=O)c3ccc(OC)cc3)cc(C(C)(C)C)c2O)n1`, the MIC in data set [1] is above 102 µM; in [3] it was 3.2 µM (≈ 1.58 µg/mL); in data set [4], 12.7 µM (≈ 6.26 µg/mL); in data set [5], above 102 µM; in [6], above 102 µM; in data set [7], above 102 µM. Moreover, the minimum inhibitory concentration (MIC) in data set [9] is 12.7 µM (≈ 6.26 µg/mL); in [10], above 102 µM; in data set [11] it was above 102 µM; in data set [12], above 102 µM; in data set [13] it was 12.7 µM (≈ 6.26 µg/mL); in data set [14] it was above 102 µM. This compound also registered an MIC in data set [16] above 102 µM. For the same compound, the Activity entry in [15] is recorded as “Non-toxic”.
As for `CCOC(=O)c1csc(/N=C/c2cc(/C=C/C(=O)c3ccc(OC)cc3)cc(C(C)C)c2O)n1`, the minimal inhibitory concentration (MIC) in [1] was above 104 µM; in data set [3], 26.1 µM (≈ 12.5 µg/mL); in data set [4], 26.1 µM (≈ 12.5 µg/mL); in [5] it was above 104 µM; in [6] it was above 104 µM; in data set [7], above 104 µM. In addition, the MIC is 26.1 µM (≈ 12.5 µg/mL) in [9]; above 104 µM in data set [10]; above 104 µM in data set [11]; above 104 µM in [12]; 26.1 µM (≈ 12.5 µg/mL) in data set [13]; above 104 µM in [14]. Further, the MIC in data set [16] was above 104 µM. The Activity entry in data set [15] is “Non-toxic”.

The record behind these values is ChEMBL document CHEMBL3608288, “Novel Chalcone-Thiazole Hybrids as Potent Inhibitors of Drug Resistant Staphylococcus aureus” (ACS Med Chem Lett, 2015).
